Test results as given in PubChem BioAssay AID602268 (Broad Institute, 2012).
“And” between values parts separate entries of the source, which are not always exact repeats. Equal entries are not always repeated. The source made the active and inactive calls.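 Rule for the calls: active = compounds lowering reporter light with a fitted half-maximal dose no more than twice the top dose tested; inconclusive = flat curve at 30 to 70% inhibition, or poor fit; inactive = the rest.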

Key:
[1] = tested on: NIH3T3-HGL HSE-luciferase, MG132-induced, luminescence 8 h; test: decrease of HSF-1-responsive luciferase luminescence – cell-based, NIH3T3, dry powder samples, dose response (AID 602268)
In short: (§1)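 Assay system – NIH3T3-HGL cells, HSE-controlled luciferase reporter · Timing – 24 h cell seeding, 30 min compound pretreatment, 8 h MG132 · Medium – Opti-MEM with 2.5% FBS · Technique – Steady-Glo luminescence of luciferase · Reagent – MG132 at 2.5 µM final · Control set – Didemnin B 400 nM as positive control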

[2] = as above; settings: NIH3T3-HGL HSE-luciferase, MG132-induced, luminescence 8 h; at 26 µM (top of the series)
In short: as §1

Structure (SMILES) | AC50 [1] | activity change, negative = inhibition [2]
CC1=NNC(=O)/C1=C\c1cn(-c2ccccc2)nc1-c1ccc(Cl)cc1 | 1460 nM | –
Oc1ccc(Br)cc1/C=N/Nc1ccccn1 | 1720 nM | –
O=C1C=C(NCCN2CCOCC2)C(=O)c2cnccc21 | 2370 nM | –
CCc1ccc(NC(=O)C2C3CCC(O3)C2C(=O)O)cc1 (stereo not given) | – | 7.59% (inactive) and -9.7% (inactive)
O=C(CCl)N1CCCC1c1ccc2c(c1)OCCO2 (stereo not given) | 949 nM | –
